Results published in ChEMBL document CHEMBL1142436, “Design and synthesis of 4-substituted indolo[3,2-e][1,2,3]triazolo[1,5-a]pyrimidine derivatives with antitumor activity” (2008).
Blank lines part the entries; values can stand above or below the compound they belong to.

Legend:
Type in all cases: functional
MCF7 [1] = experiment: Antitumor activity against human MCF7 cells at 0.1 mM after 48 hrs
Summary of the method: (§1)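 Prescreen run under the NCI Developmental Therapeutic Program. Agents were tested at a single concentration of 10^-4 M against a three-line panel (MCF7, NCI-H460, SF-268).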

NCI-H460 [2] = experiment: Antitumor activity against human NCI-H460 cells at 0.1 mM after 48 hrs; summary of the method: as §1
SF-268 [3] = experiment: Antitumor activity against human SF268 cells at 0.1 mM after 48 hrs; summary of the method: as §1
CCRF-CEM = experiment: Growth inhibition of human CCRF-CEM cells after 48 hrs
Summary of the method: (§2)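 NCI ~60-line screen. Cells were grown in RPMI 1640 with 5% FBS and 2 mM L-glutamine and plated at 5000–40000 cells/well. After a 24 h preincubation, five drug concentrations from DMSO stocks were added for 48 h at 37 °C. Cells were TCA-fixed, stained with SRB and read at 515 nm. GI50 was taken from time-zero and control absorbances and reported as pGI50.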

HL-60 = experiment: Growth inhibition of human HL60 cells after 48 hrs; conditions: HL-60, 48 h; summary of the method: as §2
K562 = experiment: Growth inhibition of human K562 cells after 48 hrs; conditions: K562, 48 h; summary of the method: as §2
MOLT-4 = experiment: Growth inhibition of human MOLT4 cells after 48 hrs; conditions: MOLT-4, 48 h; summary of the method: as §2
[4] = Growth inhibition of human HS578T cells after 48 hrs; conditions: Hs-578T; summary of the method: as §2
MDA-MB-435 = experiment: Growth inhibition of human MDA-MB435 cells after 48 hrs; conditions: MDA-MB-435, 48 h; summary of the method: as §2
BT-549 = experiment: Growth inhibition of human BT549 cells after 48 hrs; conditions: BT-549, 48 h; summary of the method: as §2
T47D = experiment: Growth inhibition of human T47D cells after 48 hrs
Summary of the method: (§3)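 NCI 60-line screen: cells in RPMI 1640 with 5% FBS and 2 mM L-glutamine, plated at 5000–40000 cells/well, grown 24 h (37 °C, 5% CO₂), then exposed to five 10-fold or ½-log dilutions (DMSO stock) for 48 h. Fixed with TCA (final 10% for adherent cells, 16% for suspension cells), then SRB stained with absorbance at 515 nm. GI50 from percentage growth relative to time-zero and control wells.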

RPMI-8226 = experiment: Growth inhibition of human RPMI8226 cells after 48 hrs; conditions: RPMI-8226, 48 h; summary of the method: as §2
SR = experiment: Growth inhibition of human SR cells after 48 hrs; summary of the method: as §3
A549 = experiment: Growth inhibition of human A549 cells after 48 hrs; conditions: A549, 48 h; summary of the method: as §2
EKVX = experiment: Growth inhibition of human EKVX cells after 48 hrs; summary of the method: as §2
HOP-62 = experiment: Growth inhibition of human HOP62 cells after 48 hrs; conditions: HOP-62, 48 h; summary of the method: as §2
HOP-92 = experiment: Growth inhibition of human HOP92 cells after 48 hrs; conditions: HOP-92, 48 h; summary of the method: as §2
NCI-H226 = experiment: Growth inhibition of human NCI-H226 cells after 48 hrs; conditions: NCI-H226, 48 h; summary of the method: as §2
NCI-H23 = experiment: Growth inhibition of human NCI-H23 cells after 48 hrs; conditions: Homo sapiens, NCI-H23, 48 h; summary of the method: as §2
NCI-H322M = experiment: Growth inhibition of human NCI-H322M cells after 48 hrs; summary of the method: as §2
NCI-H460 [5] = experiment: Growth inhibition of human NCI-H460 cells after 48 hrs; conditions: NCI-H460, 48 h; summary of the method: as §2
NCI-H522 = experiment: Growth inhibition of human NCI-H522 cells after 48 hrs; conditions: NCI-H522, 48 h; summary of the method: as §2
COLO 205 = experiment: Growth inhibition of human COLO205 cells after 48 hrs; conditions: COLO 205, 48 h; summary of the method: as §2
HCC 2998 = experiment: Growth inhibition of human HCC2998 cells after 48 hrs; conditions: HCC 2998, 48 h; summary of the method: as §2
HCT-116 = experiment: Growth inhibition of human HCT116 cells after 48 hrs; conditions: HCT-116, 48 h; summary of the method: as §2
HCT-15 = experiment: Growth inhibition of human HCT15 cells after 48 hrs; conditions: HCT-15, 48 h; summary of the method: as §2
HT-29 = experiment: Growth inhibition of human HT29 cells after 48 hrs; conditions: HT-29, 48 h; summary of the method: as §2
KM12 = experiment: Growth inhibition of human KM12 cells after 48 hrs; conditions: KM12, 48 h; summary of the method: as §2
SW-620 = experiment: Growth inhibition of human SW620 cells after 48 hrs; conditions: SW-620, 48 h; summary of the method: as §3
SF-268 [6] = experiment: Growth inhibition of human SF268 cells after 48 hrs; conditions: SF-268, 48 h; summary of the method: as §2
SF-295 = experiment: Growth inhibition of human SF295 cells after 48 hrs; conditions: SF-295, 48 h; summary of the method: as §2
SF-539 = experiment: Growth inhibition of human SF539 cells after 48 hrs; conditions: SF-539, 48 h; summary of the method: as §2
SNB-19 = experiment: Growth inhibition of human SNB19 cells after 48 hrs; conditions: SNB-19, 48 h; summary of the method: as §3
SNB-75 = experiment: Growth inhibition of human SNB75 cells after 48 hrs; conditions: SNB-75, 48 h; summary of the method: as §3
U-251 = experiment: Growth inhibition of human U251 cells after 48 hrs; conditions: U-251, 48 h; summary of the method: as §3
LOX IMVI = experiment: Growth inhibition of human LOXIMVI cells after 48 hrs; summary of the method: as §2
Malme-3M = experiment: Growth inhibition of human MALME3M cells after 48 hrs; summary of the method: as §2
M14 = experiment: Growth inhibition of human M14 cells after 48 hrs; conditions: M14, 48 h; summary of the method: as §2
SK-MEL-2 = experiment: Growth inhibition of human SK-MEL2 cells after 48 hrs; conditions: SK-MEL-2, 48 h; summary of the method: as §2
SK-MEL-28 = experiment: Growth inhibition of human SK-MEL28 cells after 48 hrs; conditions: SK-MEL-28, 48 h; summary of the method: as §2
SK-MEL-5 = experiment: Growth inhibition of human SK-MEL5 cells after 48 hrs; conditions: SK-MEL-5, 48 h; summary of the method: as §2
UACC-257 = experiment: Growth inhibition of human UACC257 cells after 48 hrs; conditions: UACC-257, 48 h; summary of the method: as §3
UACC-62 = experiment: Growth inhibition of human UACC62 cells after 48 hrs; conditions: UACC-62, 48 h; summary of the method: as §3
IGROV-1 = experiment: Growth inhibition of human IGROV1 cells after 48 hrs; conditions: IGROV-1, 48 h; summary of the method: as §2
OVCAR-3 = experiment: Growth inhibition of human OVCAR-3 cells after 48 hrs; conditions: OVCAR-3, 48 h; summary of the method: as §2
OVCAR-4 = experiment: Growth inhibition of human OVCAR4 cells after 48 hrs; conditions: OVCAR-4, 48 h; summary of the method: as §2
OVCAR-5 = experiment: Growth inhibition of human OVCAR5 cells after 48 hrs; conditions: OVCAR-5, 48 h; summary of the method: as §2
OVCAR-8 = experiment: Growth inhibition of human OVCAR8 cells after 48 hrs; conditions: OVCAR-8, 48 h; summary of the method: as §2
SK-OV-3 = experiment: Growth inhibition of human SKOV3 cells after 48 hrs; conditions: SK-OV-3, 48 h; summary of the method: as §3
786-0 = experiment: Growth inhibition of human 786-0 cells after 48 hrs; conditions: 786-0, 48 h; summary of the method: as §2
A498 = experiment: Growth inhibition of human A498 cells after 48 hrs; conditions: A498, 48 h; summary of the method: as §2
ACHN = experiment: Growth inhibition of human ACHN cells after 48 hrs; summary of the method: as §2
CAKI-1 = experiment: Growth inhibition of human CAKI1 cells after 48 hrs; conditions: CAKI-1, 48 h; summary of the method: as §2
RXF 393 = experiment: Growth inhibition of human RXF393 cells after 48 hrs; conditions: RXF 393, 48 h; summary of the method: as §2
SN12C = experiment: Growth inhibition of human SN12C cells after 48 hrs; summary of the method: as §3
TK-10 = experiment: Growth inhibition of human TK10 cells after 48 hrs; conditions: TK-10, 48 h; summary of the method: as §3
UO-31 = experiment: Growth inhibition of human UO31 cells after 48 hrs; conditions: UO-31, 48 h; summary of the method: as §3
PC-3 = experiment: Growth inhibition of human PC3 cells after 48 hrs; conditions: PC-3, 48 h; summary of the method: as §2
DU-145 = experiment: Growth inhibition of human DU145 cells after 48 hrs; conditions: DU-145, 48 h; summary of the method: as §2
MCF7 [7] = experiment: Growth inhibition of human MCF7 cells after 48 hrs; conditions: MCF7, 48 h; summary of the method: as §2
NCI/ADR-RES = experiment: Growth inhibition of human NCI/ADR-RES cells after 48 hrs; summary of the method: as §2
MDA-MB-231 = experiment: Growth inhibition of human MDA-MB-231 cells after 48 hrs; conditions: MDA-MB-231, 48 h; summary of the method: as §2

Structure (SMILES): COC(=O)C(Cc1c[nH]cn1)NC(=O)CCCn1c(=O)c2c3ccccc3n(C)c2n2nnc(-c3ccccc3)c12 (stereo not given)
Activity (MCF7 [1]): 116%
Activity (NCI-H460 [2]): 117%
Activity (SF-268 [3]): 128%

Structure (SMILES): Cn1c2ccccc2c2c(=O)n(CCCC(=O)O)c3c(-c4ccccc4)nnn3c21
Activity (MCF7 [1]): 80%
Activity (NCI-H460 [2]): 95%
Activity (SF-268 [3]): 87%

GI50 (CCRF-CEM): > 100 µM
GI50 (HL-60): > 100 µM
GI50 (K562): > 100 µM
GI50 (MOLT-4): > 100 µM
GI50 (MDA-MB-435): > 100 µM
GI50 (BT-549): 72.4 µM
GI50 (T47D): 56.2 µM
GI50 (RPMI-8226): > 100 µM
GI50 (A549): > 100 µM
GI50 (NCI-H226): > 100 µM
GI50 (NCI-H23): > 100 µM
GI50 (NCI-H322M): > 100 µM
GI50 (NCI-H460 [5]): > 100 µM
GI50 (NCI-H522): 69.2 µM
GI50 (COLO 205): > 100 µM
GI50 (HCC 2998): > 100 µM
GI50 (HCT-116): 91.2 µM
GI50 (HCT-15): > 100 µM
GI50 (HT-29): > 100 µM
GI50 (SW-620): > 100 µM
GI50 (U-251): > 100 µM
GI50 (SK-MEL-2): > 100 µM
GI50 (SK-MEL-28): > 100 µM
GI50 (SK-MEL-5): > 100 µM
GI50 (OVCAR-3): > 100 µM
GI50 (OVCAR-4): 38 µM
GI50 (OVCAR-5): > 100 µM
GI50 (OVCAR-8): > 100 µM
GI50 (SK-OV-3): > 100 µM
GI50 (786-0): > 100 µM
GI50 (ACHN): > 100 µM
GI50 (PC-3): > 100 µM
GI50 (DU-145): > 100 µM
GI50 (MCF7 [7]): 64.6 µM
GI50 (MDA-MB-231): 72.4 µM
Structure (SMILES): Cn1c2ccccc2c2c(=O)n(CCCC(=O)N(C(=O)NC3CCCCC3)C3CCCCC3)c3c(-c4ccccc4)nnn3c21
GI50 [4]: > 100 µM
GI50 (SR): > 100 µM
GI50 (EKVX): > 100 µM
GI50 (HOP-62): > 100 µM
GI50 (HOP-92): > 100 µM
GI50 (KM12): > 100 µM
GI50 (SF-268 [6]): 97.7 µM
GI50 (SF-295): 79.4 µM
GI50 (SF-539): 38 µM
GI50 (SNB-19): > 100 µM
GI50 (SNB-75): 44.7 µM
GI50 (LOX IMVI): > 100 µM
GI50 (Malme-3M): > 100 µM
GI50 (M14): > 100 µM
GI50 (UACC-257): > 100 µM
GI50 (UACC-62): > 100 µM
GI50 (IGROV-1): 15.5 µM
GI50 (A498): 66.1 µM
GI50 (CAKI-1): > 100 µM
GI50 (RXF 393): 63.1 µM
GI50 (SN12C): > 100 µM
GI50 (TK-10): > 100 µM
GI50 (UO-31): > 100 µM
GI50 (NCI/ADR-RES): 95.5 µM
